Data reported in ChEMBL document CHEMBL1145996 (J Med Chem, 2003).

Legend:
Type in all cases: functional, organism-based
[1] = system: Leishmania donovani; test: Antileishmanial activity of compound against leishmania donovani was determined in luciferase assay
Summary of the method: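 Transgenic Leishmania donovani promastigotes expressing firefly luciferase, 2×10^6 cell/mL, exposed to compound dilutions in 96-well plates at 26°C for 72 h; growth read by luciferase luminescence (Steady Glo). At least six concentrations, each in duplicate; mean values used for growth inhibition curves and IC50. Pentamidine and amphotericin B as standards.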

[2] = system: Plasmodium falciparum; test: In vitro antimalarial activity against chloroquine-sensitive Plasmodium falciparum D6 Sierra Leone
[3] = system: Plasmodium falciparum; test: In vitro antimalarial activity against chloroquine-resistant Plasmodium falciparum W2 Indochina
Summary of the method: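 Asynchronous P. falciparum cultures (2% hematocrit, 2% parasitemia) given compound dilutions in DMSO or RPMI-1640, incubated 48 h at 37°C under 90% N2/5% CO2/5% O2 in humidified chamber. Growth read as parasite lactate dehydrogenase activity with Malstat reagent. At least six concentrations, each in duplicate; medium and RBC controls on each plate.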

SMILES | IC50 [1] [µM] | IC50 [2] [µM] | IC50 [3] [µM]
C[C@@H]1CC[C@H]2[C@@H](CCCCc3ccccc3)C(=O)O[C@@H]3O[C@@]4(C)CCC1[C@]32OO4 (stereo partly specified) | 7.5 | – | –
C[C@@H]1CC[C@H]2[C@@H](CCCC(F)(F)F)C(=O)O[C@@H]3O[C@@]4(C)CCC1[C@]32OO4 (stereo partly specified) | 79.3 | – | –
C[C@@H]1CC[C@H]2CC(=O)O[C@@H]3O[C@@]4(CCCc5ccc(Cl)cc5)CCC1[C@@]23OO4 (stereo partly specified) | 11.1 | – | –
C[C@@H]1CC[C@H]2[C@@H](Cc3ccccc3)C(=O)O[C@@H]3O[C@@]4(C)CCC1[C@]32OO4 (stereo partly specified) | 15.3 | – | –
C[C@@H]1CC[C@H]2[C@@H](CCC#N)C(=O)O[C@@H]3O[C@@]4(C)CCC1[C@]32OO4 (stereo partly specified) | 38.9 | 0.0149 | 0.0149
CC(C)CCC[C@H]1C(=O)O[C@@H]2O[C@@]3(C)CCC4[C@H](C)CC[C@@H]1[C@]42OO3 (stereo partly specified) | 8.5 | – | –
COc1ccc(CCC[C@H]2CO[C@@H]3O[C@@]4(C)CC[C@H]5[C@H](C)CC[C@@H]2[C@@]35OO4)cc1 | 17.4 | – | –
C[C@@H]1CC[C@H]2CC(=O)O[C@@H]3OC4(CCc5ccccc5)CC[C@@H]1[C@@]23OO4 (single isomer, unassigned) | 12.6 | – | –
CCOC(=O)CCC12CCC3[C@H](C)CC[C@H]4CC(=O)O[C@H](O1)[C@@]34OO2 (single isomer, unassigned) | 31 | – | –
C[C@@H]1CC[C@H]2[C@@H](CCCc3ccc(N(C)C)cc3)CO[C@@H]3O[C@@]4(C)CC[C@@H]1[C@]32OO4 | 36 | 0.0165 | 0.0143
CCCCN1C(=O)C[C@@H]2CC[C@@H](C)[C@@H]3CC[C@@]4(C)OO[C@@]23[C@H]1O4 | 44.5 | – | –
CC(C)CN1C(=O)C[C@@H]2CC[C@@H](C)[C@@H]3CC[C@@]4(C)OO[C@@]23[C@H]1O4 | 186 | – | –
C[C@@H]1CC[C@H]2[C@@H](CCCc3ccc(O)cc3)C(=O)O[C@@H]3O[C@@]4(C)CC[C@@H]1[C@]32OO4 | 44.7 | 0.0079 | 0.0047
CC1(C)OO[C@]23CCCC[C@H]2C(C)(C)C(=O)O[C@@H]3O1 | 204 | – | –
CCCC[C@@]12CCC3[C@H](C)CC[C@H]4CC(=O)O[C@H](O1)[C@@]34OO2 (stereo partly specified) | 258 | – | –
CCC[C@@]12CCC3[C@H](C)CC[C@H]4CC(=O)O[C@H](O1)[C@@]34OO2 (stereo partly specified) | 40.5 | – | –
C[C@@H]1CC[C@H]2CC(=O)N(CCc3ccccc3)[C@@H]3O[C@@]4(C)CC[C@@H]1[C@@]23OO4 | 32.3 | – | –
C[C@@H]1CC[C@H]2CC(=O)O[C@@H]3O[C@@]4(C)CCC1[C@@]23OO4 (stereo partly specified) | 242 | – | –
C[C@@H]1CC[C@H]2[C@@H](CCc3ccccc3)C(=O)O[C@@H]3O[C@@]4(C)CCC1[C@]32OO4 (stereo partly specified) | 40.3 | – | –
C[C@@H]1CC[C@H]2[C@@H](CCCc3cc(C(F)(F)F)cc(C(F)(F)F)c3)C(=O)O[C@@H]3O[C@@]4(C)CC[C@@H]1[C@]32OO4 | 14.4 | 0.0188 | 0.016
C[C@@H]1CC[C@H]2[C@@H](CCCC(F)(F)F)C(O)O[C@@H]3O[C@@]4(C)CC[C@@H]1[C@]32OO4 (stereo partly specified) | 26.3 | – | –

SMILES | IC50 [1] [µM] | IC50 [2] [µM] | IC50 [3] [µM]
CC[C@@]12CC[C@H]3[C@H](C)CC[C@H]4CC(=O)O[C@H](O1)[C@]43OO2 | 177 | – | –
C[C@@H]1CC[C@H]2CC(=O)N(Cc3ccccc3)[C@@H]3O[C@@]4(C)CC[C@@H]1[C@@]23OO4 | 56 | – | –
C[C@@H]1CC[C@H]2[C@@H](CCCc3cc(F)cc(F)c3)C(=O)O[C@@H]3O[C@@]4(C)CCC1[C@]32OO4 (stereo partly specified) | 49.7 | – | –
C[C@@H]1[C@H](O)[C@@H](C)/C=C/C=C/C=C/C=C/C=C/C=C/C=C/[C@H](O[C@@H]2O[C@H](C)[C@@H](O)[C@H](N)[C@@H]2O)C[C@@H]2O[C@](O)(C[C@@H](O)C[C@@H](O)[C@H](O)CC[C@@H](O)C[C@@H](O)CC(=O)O[C@H]1C)C[C@H](O)[C@H]2C(=O)O [AMPHOTERICIN B] | 0.01 | – | –
C[C@@H]1CC[C@H]2[C@H](CCCc3ccc(N(C)C)cc3)C(=O)O[C@@H]3O[C@@]4(C)CCC1[C@]32OO4 (stereo partly specified) | 88.3 | – | –
CCC[C@@]12CC[C@H]3[C@H](C)CC[C@H]4CCO[C@H](O1)[C@]43OO2 | 70.8 | – | –
CCOC1O[C@@H]2O[C@]3(C)CC[C@H]4[C@H](C)CC[C@@H]([C@H]1C)C24OO3 (stereo partly specified) | 44.8 | – | –
C[C@@H]1CC[C@H]2CC(=O)N(CC(=O)OC(C)(C)C)[C@@H]3O[C@@]4(C)CC[C@@H]1[C@@]23OO4 | 27.5 | – | –
CCCC[C@H]1C(=O)O[C@@H]2O[C@@]3(CC)CCC4[C@H](C)CC[C@@H]1[C@]42OO3 (stereo partly specified) | 35.5 | – | –
CCC[C@H]1C(=O)O[C@@H]2O[C@@]3(C)CCC4[C@H](C)CC[C@@H]1[C@]42OO3 (stereo partly specified) | 16.8 | – | –
CCCC[C@H]1C(=O)O[C@@H]2O[C@@]3(C)CCC4[C@H](C)CC[C@@H]1[C@]42OO3 (stereo partly specified) | 12.3 | – | –
C[C@H]1[C@@H](O)O[C@@H]2O[C@@]3(C)CC[C@H]4[C@H](C)CC[C@@H]1[C@@]24OO3 [ARTENIMOL] | 70.3 | – | –
CC(=O)O[C@@H]1O[C@@]2(C)CC[C@H]3[C@H](C)CCC[C@@]13OO2 | 148 | – | –
C[C@@H]1CC[C@H]2[C@@H](CCCc3cccc(F)c3)C(=O)O[C@@H]3O[C@@]4(C)CCC1[C@]32OO4 (stereo partly specified) | 3.7 | – | –
C[C@@H]1CC[C@H]2C(C)(C)C(=O)O[C@@H]3O[C@@]4(C)CCC1[C@]32OO4 (stereo partly specified) | 101 | – | –
C[C@@H]1CC[C@H]2[C@@H](CCCc3ccc(Cl)c(Cl)c3)CO[C@@H]3O[C@@]4(C)CC[C@@H]1[C@]32OO4 | 2.3 | – | –
C[C@@H]1CC[C@H]2[C@@H](CCCc3cc(F)cc(F)c3)CO[C@@H]3O[C@@]4(C)CC[C@@H]1[C@]32OO4 | 11 | – | –
C=CC[C@H]1C(=O)O[C@@H]2O[C@@]3(C)CCC4[C@H](C)CC[C@@H]1[C@]42OO3 (stereo partly specified) | 17.8 | – | –
COc1ccc(CCC[C@H]2C(=O)O[C@@H]3O[C@@]4(C)CCC5[C@H](C)CC[C@@H]2[C@]53OO4)cc1 (stereo partly specified) | 12 | – | –
CCCC[C@H]1C(=O)O[C@@H]2O[C@@]3(CCCCc4ccccc4)CCC4[C@H](C)CC[C@@H]1[C@]42OO3 (stereo partly specified) | 4.5 | – | –
OC(c1cc(C(F)(F)F)nc2c(C(F)(F)F)cccc12)C1CCCCN1 (stereo unspecified) [MEFLOQUINE] | – | 0.17 | 0.195

SMILES | IC50 [1] [µM] | IC50 [2] [µM] | IC50 [3] [µM]
CC[C@H]1C(=O)O[C@@H]2O[C@@]3(C)CCC4[C@H](C)CC[C@@H]1[C@]42OO3 (stereo partly specified) | 60.7 | – | –
CCCC[C@@]12CC[C@H]3[C@H](C)CC[C@H]4CCO[C@H](O1)[C@]43OO2 | 152 | – | –
C[C@@H]1CC[C@H]2[C@@H](CCCc3ccc(C(F)(F)F)cc3)CO[C@@H]3O[C@@]4(C)CC[C@@H]1[C@]32OO4 | 1.8 | – | –
C[C@@H]1CC[C@H]2[C@@H](CCCc3ccc(Cl)cc3)C(=O)O[C@@H]3O[C@@]4(C)CCC1[C@]32OO4 (stereo partly specified) | 11.9 | – | –
C[C@@H]1CC[C@H]2[C@@H](CCCc3cccc(Cl)c3)C(O)O[C@@H]3O[C@@]4(C)CC[C@@H]1[C@]32OO4 (stereo partly specified) | 16.6 | – | –
C[C@@H]1CC[C@H]2CC(=O)N(Cc3ccc(Cl)cc3)[C@@H]3O[C@@]4(C)CC[C@@H]1[C@@]23OO4 | 25.5 | – | –
C[C@@H]1CC[C@H]2CCO[C@@H]3O[C@@]4(C)CC[C@@H]1[C@@]23OO4 | 49.2 | – | –
C[C@@H]1CC[C@H]2[C@@H](C)C(=O)O[C@@H]3OC(C)(C)OO[C@@]32[C@H]1C | 158 | – | –
C[C@@H]1CC[C@H]2[C@@H](CCCc3ccc(Cl)cc3)CO[C@@H]3O[C@@]4(C)CC[C@@H]1[C@]32OO4 | 4.9 | – | –
C[C@@H]1CC[C@H]2[C@@H](CCCc3ccc(Cl)cc3)C(O)O[C@@H]3O[C@@]4(C)CC[C@@H]1[C@]32OO4 (stereo partly specified) | 4.7 | – | –
C[C@@H]1CC[C@H]2[C@@H](CCCc3cccc(Cl)c3)CO[C@@H]3O[C@@]4(C)CC[C@@H]1[C@]32OO4 | 3.7 | – | –
CCCC[C@H]1C(O)O[C@@H]2O[C@@]3(C)CC[C@H]4[C@H](C)CC[C@@H]1[C@@]24OO3 (stereo partly specified) | 383 | – | –
C[C@@H]1CC[C@H]2CC(O)O[C@@H]3O[C@@]4(C)CC[C@@H]1[C@@]23OO4 (stereo partly specified) | 44.4 | – | –
C[C@@H]1CC[C@H]2[C@@H](CCCc3ccc(C(F)(F)F)cc3)C(O)O[C@@H]3O[C@@]4(C)CC[C@@H]1[C@]32OO4 (stereo partly specified) | 2.9 | – | –
N=C(N)c1ccc(OCCCCCOc2ccc(C(=N)N)cc2)cc1 [PENTAMIDINE] | 1.35 | – | –
C[C@@H]1CC[C@H]2[C@@H](CCCc3cc(F)cc(F)c3)C(O)O[C@@H]3O[C@@]4(C)CC[C@@H]1[C@]32OO4 (stereo partly specified) | 33 | – | –
C[C@@H]1CC[C@H]2CCO[C@@H]3OC4(CCc5ccccc5)CC[C@@H]1[C@@]23OO4 (single isomer, unassigned) | 37.7 | – | –
C[C@@H]1CC[C@H]2[C@@H](C)C(=O)O[C@@H]3O[C@@]4(C)CC[C@@H]1[C@]32OO4 [ARTEMISININ] | 124 | – | –
C[C@@H]1CC[C@H]2[C@@H](C)CO[C@@H]3OC4(C)CC[C@@H]1[C@]32OO4 (single isomer, unassigned) [DEOXOARTEMISININ] | 46.6 | – | –
C[C@@H]1CC[C@H]2[C@@H](CCCc3cc(C(F)(F)F)cc(C(F)(F)F)c3)CO[C@@H]3O[C@@]4(C)CC[C@@H]1[C@]32OO4 | 0.3 | – | –
